The record followed here is ChEMBL document CHEMBL5321283, “Structure-Activity Relationships of the Antimicrobial Peptide Natural Product Apidaecin” (J Med Chem, 2023).

Values after ≈ are worked out from the molar mass of the structure shown. Active and inactive are the calls of the source. The calls are words filed in the database; no cut-off is given here. *1 amine or outer side, *2 acyl side, *3 side chain or, on linkers, in order; H or OH if unused. Where a SMILES comes first, the peptide text is derived from it. [ ]: non-standard residue; d: D form. The star is where a group is joined. Orn(α-tetramethylguanidino) = CN(C)C(=N[C@@H](CCCN)C(=O)*)N(C)C; X1 = N=C(N)NCCC[C@H](NC(=S)[C@@H]1CCCN1[*:1])C(=O)[*:2]; Phe(4-F) = N[C@@H](Cc1ccc(F)cc1)C(=O)O; Arg(Me) = CNC(=N)NCCC[C@H](N)C(=O)O; Hyp = O=C(O)[C@@H]1C[C@@H](O)CN1; Cha = N[C@@H](CC1CCCCC1)C(=O)O; NMeL = CN[C@@H](CC(C)C)C(=O)O

Series [1] relates to Escherichia coli. The series is described as follows: Antibacterial activity against Escherichia coli BL21 assessed as bacterial growth inhibition by broth microdilution assay. The class given is functional. Background: Dilution methods test growth across graded concentrations, often in twofold steps.
Series [2] concerns Escherichia coli. Description: Potency index, ratio of Api-137 MIC to test compound MIC for antibacterial activity against Escherichia coli BL21 assessed as bacterial growth inhibition by broth microdilution assay. The class given is functional.
The test system of series [3] is Escherichia coli. Description: Antibacterial activity against Escherichia coli BL21 harboring sbmA mutant assessed as bacterial growth inhibition by broth microdilution assay. The class given is functional.
The subject of series [4] is Escherichia coli. The series is described as follows: Antibacterial activity against Escherichia coli BL21 harboring RF2 (R262C) mutant assessed as bacterial growth inhibition by broth microdilution assay. In kind it is functional.
For series [5], the system named is Escherichia coli. The series is described as follows: Antibacterial activity against Escherichia coli BL21 harboring RF2 (Q280L) mutant assessed as bacterial growth inhibition by broth microdilution assay. In kind it is functional.
Series [6] has as its system Escherichia coli. Description: Induction of stop-codon readthrough in Escherichia coli BL21 carrying pRXG (UGA) reporter incubated for 18 hrs by imaging analysis. In kind it is functional. In outline:
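Lawn spread on M9 agar with 0.2 mM IPTG and kanamycin, then dried. 2 μL drops of 0.2 mM peptide applied; 1 μL chloramphenicol (1 mg/mL) as negative control. ~18 h, 37 °C; RFP (Cy3) and GFP (Cy2) imaged.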

Series [7] in a line: Stability in human plasma assessed as parent compound remaining measured after 2 hrs. In kind it is ADME, cell-free. The settings on record: read-out: Stability.

Turning to `CC[C@H](C)[C@H](NC(=O)[C@H](Cc1ccc(O)cc1)NC(=O)[C@@H](NC(=O)[C@@H]1CCCN1C(=O)[C@H](CCCNC(=N)N)NC(=O)[C@H](CC(N)=O)NC(=O)[C@H](CC(N)=O)NC(=O)[C@H](CCCN)N=C(N(C)C)N(C)C)C(C)C)C(=O)N1CCC[C@H]1C(=O)N[C@@H](CCCNC(=N)N)C(=O)N1CCC[C@H]1C(=O)N[C@@H](CCCNC(=N)N)C(=O)N1CCC[C@H]1C(=O)N1CCC[C@H]1C(=O)N[C@@H](Cc1c[nH]cn1)C(=O)N1CCC[C@H]1C(=O)N[C@@H](CCCNC(=N)NC)C(=O)N[C@@H](CC(C)C)C(=O)O` ({Orn(α-tetramethylguanidino)}-NNRPVYIPRPRPPHP[Arg(Me)]L-OH), the MIC (usually the lowest concentration that inhibits growth of the organism) was 0.3 µM (≈ 0.692 µg/mL) in the series on Escherichia coli [1], over 25 µM in the series on Escherichia coli [3], over 25 µM with Escherichia coli [4] and 25 µM (≈ 57.6 µg/mL) in the series with Escherichia coli [5]. Moreover, in the series with Escherichia coli [2], the Ratio came to 1. The outcome in the series on Escherichia coli [6] was Active.

Regarding `CC[C@H](C)[C@H](NC(=O)[C@H](Cc1ccc(F)cc1)NC(=O)[C@@H](NC(=O)[C@@H]1C[C@@H](O)CN1C(=O)[C@H](CCCNC(=N)N)NC(=O)[C@H](CC(N)=O)NC(=O)[C@H](CC(N)=O)NC(=O)[C@H](CCCN)N=C(N(C)C)N(C)C)C(C)C)C(=O)N1CCC[C@H]1C(=O)N[C@@H](CCCNC(=N)N)C(=O)N1CCC[C@H]1C(=O)N[C@@H](CCCNC(=N)N)C(=O)N1CCC[C@H]1C(=O)N1CCC[C@H]1C(=O)N[C@@H](Cc1c[nH]cn1)C(=O)N1CCC[C@H]1C(=O)N[C@@H](CCCNC(=N)NC)C(=O)N(C)[C@@H](CC(C)C)C(=O)O` ({Orn(α-tetramethylguanidino)}-NNR[Hyp]V[Phe(4-F)]IPRPRPPHP[Arg(Me)][NMeL]-OH), the values for the MIC with Escherichia coli [3] and in the series with Escherichia coli [4] were over 25 µM and 6.2 µM (≈ 14.5 µg/mL), respectively. Further, in series [7], the remaining at 2 h was about 80%. Also, the outcome with Escherichia coli [6] was Active.

Turning to `CC[C@H](C)[C@H](NC(=O)[C@H](Cc1ccc(O)cc1)NC(=O)[C@@H](NC(=O)[C@@H]1CCCN1C(=O)[C@H](CCCNC(=N)N)NC(=O)[C@H](CC(N)=O)NC(=O)[C@H](CC(N)=O)NC(=O)[C@H](CCCN)N=C(N(C)C)N(C)C)C(C)C)C(=O)N1CCC[C@H]1C(=O)N[C@@H](CCCNC(=N)N)C(=O)N1CCC[C@H]1C(=O)N[C@@H](CCCNC(=N)N)C(=O)N1CCC[C@H]1C(=O)N1CCC[C@H]1C(=O)N[C@@H](Cc1c[nH]cn1)C(=O)N1CCC[C@H]1C(=O)N[C@@H](CCCNC(=N)N)C(=O)N(C)[C@@H](CC(C)C)C(=O)O` ({Orn(α-tetramethylguanidino)}-NNRPVYIPRPRPPHPR[NMeL]-OH), the MIC in the series on Escherichia coli [3] and in the series with Escherichia coli [4] was over 25 µM in each case. Further, the remaining at 2 h in series [7] was about 80%. Besides, in the series with Escherichia coli [6], the outcome was Active.

`CC[C@H](C)[C@H](NC(=O)[C@H](Cc1ccc(O)cc1)NC(=O)[C@@H](NC(=O)[C@@H]1CCCN1C(=O)[C@H](CCCNC(=N)N)NC(=O)[C@H](CC(N)=O)NC(=O)[C@H](CC(N)=O)NC(=O)[C@H](CCCN)N=C(N(C)C)N(C)C)C(C)C)C(=O)N1CCC[C@H]1C(=O)N[C@@H](CCCNC(=N)N)C(=O)N1CCC[C@H]1C(=O)N[C@@H](CCCNC(=N)N)C(=O)N1CCC[C@H]1C(=O)N1CCC[C@H]1C(=O)N[C@@H](Cc1c[nH]cn1)C(=O)N1CCC[C@H]1C(=O)N[C@@H](CCCNC(=N)N)C(=O)N[C@@H](CC(C)C)C(=O)O` ({Orn(α-tetramethylguanidino)}-NNRPVYIPRPRPPHPRL-OH): the MIC is 0.16 µM (≈ 0.367 µg/mL) with Escherichia coli [1], over 25 µM in the series on Escherichia coli [3], over 25 µM in the series on Escherichia coli [4] and over 25 µM in the series on Escherichia coli [5]. In addition, the Ratio in the series on Escherichia coli [2] was 1. Also, in series [7], the remaining at 2 h was about 80%.

As to `CC[C@H](C)[C@H](NC(=O)[C@H](CC1CCCCC1)NC(=O)[C@@H](NC(=O)[C@@H]1CCCN1C(=O)[C@H](CCCNC(=N)N)NC(=O)[C@H](CC(N)=O)NC(=O)[C@H](CC(N)=O)NC(=O)[C@H](CCCN)N=C(N(C)C)N(C)C)C(C)C)C(=O)N1CCC[C@H]1C(=O)N[C@@H](CCCNC(=N)N)C(=O)N1CCC[C@H]1C(=O)N[C@@H](CCCNC(=N)N)C(=O)N1CCC[C@H]1C(=O)N1CCC[C@H]1C(=O)N[C@@H](Cc1c[nH]cn1)C(=O)N1CCC[C@H]1C(=O)N[C@@H](CCCNC(=N)N)C(=O)N[C@@H](CC(C)C)C(=O)O` ({Orn(α-tetramethylguanidino)}-NNRPV[Cha]IPRPRPPHPRL-OH), the MIC in the series on Escherichia coli [1] turned out to be 0.75 µM (≈ 1.71 µg/mL). In addition, the Ratio in the series on Escherichia coli [2] was 2.

For `CC[C@H](C)[C@H](NC(=O)[C@H](Cc1ccc(O)cc1)NC(=O)[C@@H](NC(=O)[C@@H]1CCCN1C(=O)[C@H](CCCNC(=N)N)NC(=O)[C@H](CC(N)=O)NC(=O)[C@H](CC(N)=O)NC(=O)[C@H](CCCN)N=C(N(C)C)N(C)C)C(C)C)C(=O)N1CCC[C@H]1C(=O)N[C@@H](CCCNC(=N)N)C(=O)N1CCC[C@H]1C(=S)N[C@@H](CCCNC(=N)N)C(=O)N1CCC[C@H]1C(=O)N1CCC[C@H]1C(=O)N[C@@H](Cc1c[nH]cn1)C(=O)N1CCC[C@H]1C(=O)N[C@@H](CCCNC(=N)N)C(=O)N[C@@H](CC(C)C)C(=O)O` ({Orn(α-tetramethylguanidino)}-NNRPVYIPR[X1]PPHPRL-OH), the MIC in the series on Escherichia coli [1] worked out at 0.62 µM (≈ 1.43 µg/mL). Also, the Ratio with Escherichia coli [2] stood at 4.
